Assay type in all cases: functional, organism-based
Experiment [1] deals with Mus musculus. The experiment in a line: Tested for the ratio of treated and control tumor to reach 750 mg against murine solid tumor M5076 sarcoma 4.0 mg/kg per injection. The method, boiled down: (§1)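 Solid tumor growth delay assay; B16 melanoma and M5076 sarcoma were run in B6C3F1 (C57BL/6 × C3HF1) mice of 18–22 g. Tumor fragments were implanted SC on day 0, then drug in 0.9% saline was given IP on days 1, 5, 9 or days 3, 7, 11, mg/kg per injection. T − C is the difference in days for treated and control tumors to reach 750 mg. Net log cell kill is tumor burden reduction during therapy. Cured mice were excluded.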

For experiment [2], the system named is L1210. The experiment in a line: Tested for median life span against solid tumor L1210 leukemia at 2.5 mg/kg per injection in experiment 2. To be noted: Mus musculus. The method, boiled down:
(§2)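 CD2F1 mice weighing 18–22 g were inoculated IP with leukemia cells on day 0. Compounds in 0.9% saline were given IP in three injections, dosed by average cage weight, over a dose range from toxic to ineffective. Median life span was recorded, with cause of death assessed at necropsy and 60-day survivors counted as cured.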

The test system of experiment [3] is Mus musculus. The experiment in a line: Tested for the ratio of number of survivors / total number after 60 days at the dose of 3.7 mg/kg per injection against murine leukemia P388 experiment 2. The method, boiled down: (§3)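 CD2F1 (Balb/c × DBA/2F1) mice, 18–22 g, randomized and inoculated IP with counted leukemia cells on day 0, then re-randomized. Three IP treatments, dissolved in 0.9% saline and dosed on average cage weight, with dose in mg/kg per injection across a full toxic-to-ineffective range. Median life span and %T/C were recorded. Survivors at 60 days were counted as cured and excluded from %T/C.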

Experiment [4] has as its system L1210. The experiment in a line: Tested for in vivo weight change against murine L1210 leukemia at the dose of 1.6 mg/kg per injection in experiment 2. The settings on record: Mus musculus. The method, boiled down:
(§4)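 Leukemia life-span assays used CD2F1 (Balb/c × DBA/2F1) mice weighing 18–22 g. Cells were inoculated IP on day 0, and compounds in 0.9% saline were given IP, dosed by average cage weight. Weight change is the difference in mean group weight between the last and first treatment days.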

Experiment [5] has as its system Mus musculus. The experiment in a line: Tested for in vivo weight change against murine M5076 sarcoma at the dose of 4.0 mg/kg per injection. In outline:
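B6C3F1 (C57BL/6 × C3HF1) mice weighing 18–22 g received trocar tumor fragments SC on day 0. Compounds in 0.9% saline were given IP on a three-injection schedule, dosed by average cage weight. Weight change is the maximum treatment-related weight loss during the growth-delay assay.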

In experiment [6] the test system is Mus musculus. The experiment in a line: Tested for the ratio of treated and control tumor to reach 750 mg against murine solid tumor colon carcinoma 2.5 mg/kg per injection.
Experiment [7] concerns L1210. The experiment in a line: Tested for the ratio of number of survivors / total number after 60 days at the dose of 1.6 mg/kg per injection against murine L1210 Pt-resistant leukemia in experiment 2. To be noted: Mus musculus. In outline: as §3
Experiment [8] deals with Mus musculus. The experiment in a line: Tested for the ratio of treated and control against solid tumor murine P388 leukemia 2.3 mg/kg per injection in experiment 2; T/C. In outline: (§5)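 Murine leukemia life span assay in CD2F1 (Balb/c × DBA/2F1) mice, 18–22 g, randomized, with IP tumor cell inoculation on day 0. Depending on the model, the inoculum was 1 × 10^4 cells with IP dosing on days 3, 7 and 11, or 1 × 10^6 cells with IP dosing on days 1, 5 and 9. Drug was given in 0.9% saline, mg/kg per injection, by average cage weight. Read-outs were median day of death and %T/C. Mice alive 60 days after treatment counted as cured and were excluded.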

The subject of experiment [9] is L1210. The experiment in a line: Tested for the ratio of treated and control against solid tumor murine L1210 Pt-resistant leukemia 3.0 mg/kg per injection in experiment 1;T/C. The settings on record: Mus musculus. The method, boiled down:
as §5

The subject of the next experiment is M5076. The experiment in a line: Tested for net cell kill tumor burden reduction during therapy at the dose 4.0 mg/kg in M5076 sarcoma. The arrangement: dose 4 mg/kg. The settings on record: Mus musculus.
The test system of experiment [10] is Mus musculus. The experiment in a line: Tested for in vivo weight change against murine colon carcinoma at the dose of 2.5 mg/kg per injection.
Experiment [11] has as its system Mus musculus. The experiment in a line: Tested for net cell kill tumor burden reduction during therapy at the dose 4.0 mg/kg in B16 melanoma. Details: dose 4 mg/kg. The method, boiled down:
as §1

For experiment [12], the system named is L1210. The experiment in a line: Tested for the ratio of number of survivors / total number after 60 days at the dose of 1.5 mg/kg per injection against murine L1210 Pt-resistant leukemia in experiment 1. To be noted: Mus musculus. In outline: as §3
In experiment [13] the test system is Mus musculus. The experiment in a line: Tested for in vivo weight change against murine P388 leukemia at the dose of 2.3 mg/kg per injection in experiment 2. In outline: as §4
Experiment [14] concerns L1210. The experiment in a line: Tested for median life span against solid tumor L1210 leukemia at 3.0 mg/kg per injection in experiment 1. The settings on record: Mus musculus. The method, boiled down:
as §2

The test system of experiment [15] is L1210. The experiment in a line: Tested for the ratio of treated and control against solid tumor murine L1210 leukemia 3.0 mg/kg per injection in experiment 1; T/C. To be noted: Mus musculus. In outline:
as §5

The subject of experiment [16] is Mus musculus. The experiment in a line: Tested for in vivo weight change against murine P388Pt-resistant leukemia at the dose of 2.3 mg/kg per injection. The method, boiled down: as §4
Experiment [17] deals with Mus musculus. The experiment in a line: Tested for in vivo weight change against murine P388 leukemia at the dose of 3.7 mg/kg per injection in experiment 2. In outline: as §4
The subject of experiment [18] is L1210. The experiment in a line: Tested for the ratio of number of survivors / total number after 60 days at the dose of 2.5 mg/kg per injection against murine leukemia L1210 experiment 2. The settings on record: Mus musculus. The method, boiled down:
as §3

In experiment [19] the test system is L1210. The experiment in a line: Tested for the ratio of treated and control against solid tumor murine L1210 leukemia 2.5 mg/kg per injection in experiment 2; T/C. To be noted: Mus musculus. In outline: as §5
For experiment [20], the system named is Mus musculus. The experiment in a line: Tested for the ratio of treated and control against solid tumor murine P388 Pt-resistant leukemia 5.0 mg/kg per injection; T/C. The method, boiled down: as §5
For experiment [21], the system named is Mus musculus. The experiment in a line: Tested for median life span against solid tumor P388 Pt-resistant leukemia at 10 mg/kg per injection. In outline:
as §2

Experiment [22] has as its system Mus musculus. The experiment in a line: Tested for median life span against solid tumor P388 Pt-resistant leukemia at 5.0 mg/kg per injection. In outline:
as §5

The subject of experiment [23] is L1210. The experiment in a line: Tested for median life span against solid tumor L1210 leukemia at 4.0 mg/kg per injection in experiment 1. To be noted: Mus musculus. In outline: as §2
In experiment [24] the test system is Mus musculus. The experiment in a line: Tested for the ratio of treated and control tumor to reach 750 mg against murine solid tumor M5076 sarcoma 9.0 mg/kg per injection. The method, boiled down: as §1
Experiment [25] relates to L1210. The experiment in a line: Tested for median life span against solid tumor L1210 Pt-resistant leukemia at 6.0 mg/kg per injection. The settings on record: Mus musculus. In outline: as §2
Experiment [26] relates to L1210. The experiment in a line: Tested for the ratio of number of survivors / total number after 60 days at the dose of 6.0 mg/kg per injection against murine L1210 Pt-resistant leukemia. To be noted: Mus musculus. The method, boiled down: as §3
The subject of experiment [27] is Mus musculus. The experiment in a line: Tested for in vivo weight change against murine P388 Pt-resistant leukemia at the dose of 5.0 mg/kg per injection. In outline:
as §4

Experiment [28] relates to L1210. The experiment in a line: Tested for the ratio of treated and control against solid tumor murine L1210 leukemia 10 mg/kg per injection in experiment 2; T/C. To be noted: Mus musculus. The method, boiled down: as §5
Experiment [29] concerns Mus musculus. The experiment in a line: Tested for median life span against solid tumor P388 leukemia at 5.0 mg/kg per injection; T/C. The method, boiled down:
as §5

Experiment [30] concerns L1210. The experiment in a line: Tested for the ratio of treated and control against solid tumor murine L1210 leukemia 4.0 mg/kg per injection in experiment 1; T/C. To be noted: Mus musculus. In outline:
as §5

Experiment [31] has as its system L1210. The experiment in a line: Tested for the ratio of treated and control against solid tumor murine L1210 leukemia 5.0 mg/kg per injection in experiment 2; T/C. To be noted: Mus musculus. In outline:
as §5

In experiment [32] the test system is L1210. The experiment in a line: Tested for the ratio of number of survivors / total number after 60 days at the dose of 10 mg/kg per injection against murine leukemia L1210 experiment 2. The settings on record: Mus musculus. In outline: as §3
In experiment [33] the test system is L1210. The experiment in a line: Tested for in vivo weight change against murine L1210 leukemia at the dose of 4.0 mg/kg per injection in experiment 1. To be noted: Mus musculus. In outline: as §4
Experiment [34] relates to Mus musculus. The experiment in a line: Tested for the ratio of treated and control against solid tumor murine P388 leukemia 10 mg/kg per injection; T/C. The method, boiled down:
as §5

As for [Pt(cis-1,4-dach)CL2], the T-C with Mus musculus [1] worked out at 13.5 days; in the experiment with Mus musculus [6] it was 3.8 days. Besides, the MLS was found to be 22.5 days in the experiment with L1210 [2] and 21.5 days with L1210 [14]. The Survivors in the experiment with Mus musculus [3] came to 0. In addition, the Weight change was 0.9 g with L1210 [4]; -5.5 g with Mus musculus [5]; -4.2 g in the experiment on Mus musculus [10]; -2.2 g in the experiment on Mus musculus [13]; -0.1 g with Mus musculus [16]; -6 g in the experiment with Mus musculus [17]. For the same substance, the 60-day survivors with L1210 [7] worked out at 1; with L1210 [12], 0; in the experiment on L1210 [18], 1. The T/C with Mus musculus [8] turned out to be 225%. Further, the Ratio is 167% in the experiment with L1210 [9], 203% in the experiment with L1210 [15] and 242% with L1210 [19]. Also, the Log net cell kill is 0.6 in the experiment with M5076 and -0.5 in the experiment on Mus musculus [11].
As to CISPLATIN, the T/C in the experiment on Mus musculus [20] was 132%; in the experiment with Mus musculus [29] it was 261%; with Mus musculus [34], 86%. Further, the MLS came out at 18 days in the experiment with Mus musculus [21], 19.3 days in the experiment on Mus musculus [22], 19.5 days in the experiment with L1210 [23] and 12 days in the experiment with L1210 [25]. For the same substance, in the experiment on Mus musculus [24], the T-C is 15.9 days. Further, the Survivors came to 0 with L1210 [26] and 1 with L1210 [32]. Besides, the Weight change with Mus musculus [27] and in the experiment with L1210 [33] was 1 g in each case. The Ratio in the experiment with L1210 [28] is 199%; in the experiment on L1210 [30], 184%; in the experiment with L1210 [31], 172%.

These data come from ChEMBL document CHEMBL1127616, “Synthesis, structural characterization, and antitumor properties of a novel class of large-ring platinum(II) chelate complexes incorporating the cis-1,4-diaminocyclohexane ligand in a unique locked boat conformation” (J Med Chem, 1994).
